Substrate in data set [1]: Cc1cc(=O)oc2cc(O)ccc12
In words: Binding affinity to Streptomyces peucetius 4-O-methyltransferase DnrK assessed as maximal activity. Put shortly: (§1)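 N-His6-DnrK (10 μM), expressed in E. coli, was run in 50 mM Tris pH 8.0 at 37 °C with saturating AdoMet (1.6 mM). Acceptor was varied: carminomycin from 15 μM to […] as printed, or 4-methylumbelliferone from 150 μM to 10 mM. Methylated product was quantified by reversed-phase HPLC peak integration. Runs were in triplicate, and parameters came from Michaelis–Menten reciprocal plots.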

Substrate in data set [2]: Cc1cc(=O)oc2cc(O)ccc12
As to the kind of experiment: Binding affinity to Streptomyces peucetius 4-O-methyltransferase DnrK assessed as catalytic constant. The method, boiled down:
as §1

A word on the Km: it is the concentration of substrate that gives half-maximal velocity. What is called kcat is the maximal rate divided by the concentration of active sites.

B1: Carminomycin 4-O-methyltransferase DnrK (Streptomyces peucetius), Q06528 (protein)
chain: MTAEPTVAARPQQIDALRTLIRLGSLHTPMVVRTAATLRLVDHILAGARTVKALAARTDTRPEALLRLIRHLVAIGLLEEDAPGEFVPTEVGELLADDHPAAQRAWHDLTQAVARADISFTRLPDAIRTGRPTYESIYGKPFYEDLAGRPDLRASFDSLLACDQDVAFDAPAAAYDWTNVRHVLDVGGGKGGFAAAIARRAPHVSATVLEMAGTVDTARSYLKDEGLSDRVDVVEGDFFEPLPRKADAIILSFVLLNWPDHDAVRILTRCAEALEPGGRILIHERDDLHENSFNEQFTELDLRMLVFLGGALRTREKWDGLAASAGLVVEEVRQLPSPTIPYDLSLLVLAPAATGA
As to B1, the Michaelis constant (Km) in data set [1] amounted to 1160 µM. In addition, the kcat in data set [2] is 0.0006 s⁻¹.

Source of the values: ChEMBL document CHEMBL5335826, “Biochemical and Structural Studies of the Carminomycin 4-O-Methyltransferase DnrK” (J Nat Prod, 2024).
